Published values from different studies.
Lines come from different studies, so protocols differ.
Target: Calcium/calmodulin-dependent protein kinase kinase 2 (CAMKK2, Homo sapiens, UniProt Q96RR4)

FC(F)(F)Oc1cccc(-c2cnc3ccc(-c4ccncc4)nn23)c1 has a remaining binding of 55% (cell-free assay; competition with immobilised ligand; 5 µM).
CO[C@H]1CC[C@H](CNc2ccc(S(=O)(=O)NC(=O)c3ccc(N4CCN(CC5=C(c6ccc(Cl)cc6)CC(C)(C)CC5)CC4)cc3Oc3cnc4[nH]ccc4c3)cc2[N+](=O)[O-])CC1 has a remaining binding of 81% (cell-free assay; competition with immobilised ligand; 1 µM).
O=C(c1ccc(Nc2nccc(-c3cc4ccccc4s3)n2)cc1)N1CCC(N2CCCC2)CC1 gave a remaining binding of 82% (binding; competition with immobilised ligand; 1 µM).
The remaining binding of CC1CCCN1c1nccc(-c2cnn3ncccc23)n1 (centres unmarked) is reported as 100% (binding; 1 µM).
With COc1cnc(Nc2cccc(S(N)(=O)=O)c2)nc1N1CCN(c2ccccc2)C(=O)C1 the remaining binding was 100% (binding; competition with immobilised ligand; 1 µM).
The remaining binding of C[C@H](c1ccc(F)cc1)N(Cc1cccc(C(=O)O)c1)C(=O)c1cnc2ccccc2c1 is reported as 95% (cell-free assay; competition with immobilised ligand; 1 µM).
C[C@H]1CCN(c2nccc(-c3cnn4ncccc34)n2)C1 has a remaining binding of 74% (binding; 1 µM).
With CO[C@@H](C)c1c(Nc2ccc([C@H](N(C)C(=O)C3CCS(=O)(=O)CC3)C(F)(F)F)cc2)cnc2cc(Cl)nn12 the remaining binding was 80% (cell-free assay; competition with immobilised ligand; 1 µM).
For CNC(=O)[C@@H]1CC[C@@H](n2c(-c3ccc4cnccc4c3)nc3ccc(C(=O)NCc4cccc(C(N)=O)c4)cc32)C1, the remaining binding was 85% (binding; competition with immobilised ligand; 1 µM).
The remaining binding of CN(C)c1ncc(F)c(-c2cnn3ncccc23)n1 is reported as 86% (binding; 1 µM).
O=C(NCC1CCOCC1)c1n[nH]cc1NC(=O)c1c(F)cccc1F has a remaining binding of 68% (binding; competition with immobilised ligand; 1 µM).
C[C@@H](c1ccc(-n2cnc3c(N)ncnc32)cc1)N1CCc2nn(C)c(Cc3ccccc3)c2C1=O has a remaining binding of 94% (binding; competition with immobilised ligand; 0.1 µM).
CN(CCCC(F)(F)F)c1nccc(-c2cnn3ncccc23)n1 gave a remaining binding of 100% (binding; 1 µM).
CC(C)CC(=O)N1CCc2nc(-c3ccc(Br)cc3)nc(N(C)Cc3ccccc3)c2C1 has a remaining binding of 100% (cell-free assay; competition with immobilised ligand; 0.1 µM).
COc1ccnn2ncc(-c3ccnc(N(C)C)n3)c12 gave a remaining binding of 80% (binding; 1 µM).
With c1cncc(-c2cccc(Nc3nccc(NC4CCCCC4)n3)c2)c1 the remaining binding was 69% (binding; competition with immobilised ligand; 10 µM).
For C[C@@H](c1cccc(C#N)c1)n1cc(Cl)cc(C(N)=O)c1=N, the remaining binding was 100% (cell-free assay; competition with immobilised ligand; 1 µM).
N[C@@H]1CCN(c2nccc(-c3cnn4ncccc34)n2)C1 gave a remaining binding of 100% (binding; 1 µM).
For O=C(O)[C@@H]1[C@@H](Cn2nnc3ccccc3c2=O)CC[C@H]1C(=O)c1ccc(OCCC2CCOCC2)cc1, the remaining binding was 100% (cell-free assay; competition with immobilised ligand; 1 µM).
Cc1cnc(Nc2ccc(C(=O)N3CCC(N4CCCC4)CC3)cc2)nc1-c1cc2ccccc2s1 gave a remaining binding of 81% (binding; competition with immobilised ligand; 1 µM).
